The values below come from PMC3744939 (ChemMedChem, 2012).

Counter-ions that a name gives are not always drawn. Like-named read-outs stand apart in the source and are kept apart here.

Data set [1] deals with T1, recombinant T. b. brucei CTPS (Trypanosoma brucei brucei, UniProt Q4GZ95).
T1 sequence (Q4GZ95 1-589): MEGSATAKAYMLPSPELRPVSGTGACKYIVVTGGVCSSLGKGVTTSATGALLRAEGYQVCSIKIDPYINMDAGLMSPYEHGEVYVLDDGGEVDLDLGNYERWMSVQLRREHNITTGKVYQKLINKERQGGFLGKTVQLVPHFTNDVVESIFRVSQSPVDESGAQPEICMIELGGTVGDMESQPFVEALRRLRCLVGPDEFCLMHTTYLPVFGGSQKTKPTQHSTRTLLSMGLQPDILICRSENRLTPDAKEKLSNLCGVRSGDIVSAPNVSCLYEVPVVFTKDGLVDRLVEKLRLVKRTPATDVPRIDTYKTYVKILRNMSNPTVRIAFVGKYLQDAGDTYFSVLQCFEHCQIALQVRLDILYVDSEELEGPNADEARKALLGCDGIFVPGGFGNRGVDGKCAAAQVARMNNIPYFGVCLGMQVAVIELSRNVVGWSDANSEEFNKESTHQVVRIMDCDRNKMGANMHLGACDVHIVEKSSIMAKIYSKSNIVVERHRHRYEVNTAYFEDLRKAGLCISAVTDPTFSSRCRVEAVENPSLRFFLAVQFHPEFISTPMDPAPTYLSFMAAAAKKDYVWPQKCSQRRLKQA
The experiment in a line: CTPS enzyme assay. The data set is classed as biochemical. In a few lines: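 Recombinant T. b. brucei CTPS measured by coupled spectrophotometric assay with pyruvate kinase/lactate dehydrogenase. Enzyme pre-incubated with varied test-compound concentrations at room temperature, then added to reaction mix; A341 decrease monitored; IC50.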

The subject of data set [2] is bloodstream form T. b. brucei (strain 427). The experiment in a line: In vitro toxicity assay for T. b. brucei. The data set is classed as cell-based. The following applies: for EC50: read-out: T. b. brucei EC50, strain 427, 48 h + 24 h Alamar Blue.
The test system of data set [3] is HeLa cells. The experiment in a line: In vitro toxicity assay for HeLa mammalian cells. The following applies: read-out: HeLa EC50. It counts as cell-based, human. In a few lines:
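Alamar Blue assay on HeLa cells grown in DMEM with 10% FCS and 2 mM L-glutamine. Cells plated at 3 × 10^5 cells mL−1 and exposed to serially diluted test compound for 16 h before Alamar Blue addition. Fluorescence read at ex 544/em 590 nm; EC50 derived from the dose-response.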

Data set [4] relates to bloodstream form T. b. brucei (strain 427). Conditions: 3-Br versus 3-Cl (Acivicin); cited from earlier work.
Data set [5] has as its target T1, recombinant T. b. brucei CTPS. Conditions: 3-Br versus 3-Cl (Acivicin); cited from earlier work.
Data set [6] relates to HeLa cells. Conditions: 3-Br versus 3-Cl (Acivicin); cited from earlier work.
[7] abbreviates: 16 hours incubation before Alamar Blue.

With `COC1=NO[C@H]([C@H](N)C(=O)O)C1` [Compound 2, (S)-2-amino-2-((S)-3-methoxy-4,5-dihydroisoxazol-5-yl)acetic acid], the IC50 in data set [1] was more than 500 µM. Further, in data set [2], the “S.I. selectivity index (EC50 HeLa/EC50 T. b. brucei)” value (“S.I. selectivity index” below) is listed as more than 5. The EC50 in data set [3] (Homo sapiens, HeLa, 16 h) was more than 500 µM.

As for `CC(C)(C)OC(=O)N[C@H](C(=O)O)[C@@H]1CC(Br)=NO1` [Compound 5], the “CTPS inhibitory potency relative to Br-Acivicin” value in data set [1] (relative to Br-Acivicin) is “twice more potent”. Also, the EC50 in data set [2] is 3400 ± 400 nM; in data set [3] (setting [7]), 4.6 ± 0.5 µM.

Consider `N[C@H](C(=O)O)[C@@H]1CC(Br)=NO1` [Compound 1, Br-Acivicin], for which the “times more potent than Acivicin as a CTPS inhibitor” value in data set [1] (relative to Acivicin) was determined as 3. Also, the values for the EC50 in data set [2] and in data set [3] (setting [7]) were 38 ± 13 nM and 15.1 ± 1.2 µM, respectively. Moreover, the “times more efficacious than Acivicin as an anti-trypanosomal agent” value in data set [2] (relative to Acivicin) is 12. Moreover, the “increase in the in vitro anti-trypanosomal activity” value in data set [4] was “twelve-fold”. Further, the “increase of the inhibitory potency against CTPS” value in data set [5] is given as “three fold”. Moreover, the “toxicity against mammalian cells” value in data set [6] is “unaffected”.

As for `N[C@H](C(=O)O)[C@H]1CC(Cl)=NN1Cc1ccccc1` (relative stereo) [Compound 7a, (S*)-2-amino-2-((R*)-1-benzyl-3-chloro-4,5-dihydro-1H-pyrazol-5-yl)acetic acid hydrochloride], the concentration for half-maximal inhibition (IC50) in data set [1] is more than 500 µM. The concentration giving a half-maximal response (EC50) in data set [3] (Homo sapiens, HeLa, 16 h) is more than 500 µM.

As for `CN(C)C1=NO[C@H]([C@H](N)C(=O)O)C1` [Compound 3, (S)-2-amino-2-((S)-3-(dimethylamino)-4,5-dihydroisoxazol-5-yl)acetic acid], in data set [1], the IC50 is more than 500 µM and the “inhibitory activity against CTPS, in words” value (“inhibitory activity” below) is “complete loss of the inhibitory potency”. In addition, the “S.I. selectivity index” value in data set [2] was more than 5. The EC50 in data set [3] (Homo sapiens, HeLa, 16 h) is more than 500 µM.

On to `CCN1N=C(Cl)C[C@@H]1[C@H](N)C(=O)O.Cl` (relative stereo) [Compound 8a, (S*)-2-amino-2-((R*)-3-chloro-1-ethyl-4,5-dihydro-1H-pyrazol-5-yl)acetic acid hydrochloride], for which, in data set [1], the IC50 was found to be 0.1 ± 0.004 µM and the “inhibitory activity” value was “sub-micromolar inhibition”. Also, the “times more potent than Acivicin as a CTPS inhibitor” value in data set [1] (relative to Acivicin) is on record as “about three times more potent”. Moreover, in data set [2], the “S.I. selectivity index” value is on record as more than 5. In data set [2] (methyl ester versus free amino acid), the “increase of trypanocidal activity upon conversion into the methyl ester (times)” value is on record as “about 9”. The EC50 in data set [3] (Homo sapiens, HeLa, 16 h) is more than 500 µM.

With `N[C@H](C(=O)O)[C@@H]1CC(Cl)=NN1Cc1ccccc1` (relative stereo) [Compound 7b, (S*)-2-amino-2-((S*)-1-benzyl-3-chloro-4,5-dihydro-1H-pyrazol-5-yl)acetic acid hydrochloride], in data set [1], the IC50 was more than 500 µM. Besides, the EC50 in data set [3] (Homo sapiens, HeLa, 16 h) is more than 500 µM.

On to `O=C(N[C@H](C(=O)O)[C@@H]1CC(Br)=NO1)OCc1ccccc1` [Compound 6, (S)-(benzyloxycarbonylamino)-2-((S)-3-bromo-4,5-dihydro-isoxazol-5-yl)acetic acid], for which, in data set [1], the IC50 stood at 1.74 ± 0.4 µM. Besides, the “times weaker than Acivicin as a CTPS inhibitor” value in data set [1] (relative to Acivicin) is 5. Besides, in data set [1] (relative to Br-Acivicin), the “times weaker than Br-Acivicin as a CTPS inhibitor” value amounted to 17. In data set [3] (Homo sapiens, HeLa, 16 h), the EC50 was found to be 410 ± 39 µM.

As to `O=C(O)CC1CC(Br)=NO1` (centres unmarked) [Compound 4, 2-(3-bromo-4,5-dihydroisoxazol-5-yl)acetic acid], in data set [1], the IC50 was more than 500 µM and the “inhibitory activity” value is “inactive”. For the same molecule, the “S.I. selectivity index” value in data set [2] was more than 5. Further, the EC50 in data set [3] (Homo sapiens, HeLa, 16 h) was more than 500 µM.

Turning to `CCN1N=C(Cl)C[C@H]1[C@H](N)C(=O)O` (relative stereo) [Compound 8b, (S*)-2-amino-2-((S*)-3-chloro-1-ethyl-4,5-dihydro-1H-pyrazol-5-yl)acetic acid hydrochloride], the IC50 in data set [1] is more than 500 µM. Also, in data set [3] (Homo sapiens, HeLa, 16 h), the EC50 is more than 500 µM.

Consider `COC(=O)[C@@H](N)[C@@H]1CC(Br)=NO1` [1-COOMe], for which the EC50 in data set [2] turned out to be 2100 ± 500 nM; in data set [3] (setting [7]), 12.5 ± 1.6 µM.

Take `Cl.NCCN1N=C(Cl)CC1C(N)C(=O)O` (centres unmarked) [9a,b, 2-amino-2-(1-(2-aminoethyl)-3-chloro-4,5-dihydro-1H-pyrazol-5-yl)acetic acid monohydrochloride]: in data set [1], the IC50 was determined as 0.125 ± 0.002 µM and the “inhibitory activity” value was “sub-micromolar inhibition”. The “times more potent than Acivicin as a CTPS inhibitor” value in data set [1] (relative to Acivicin) is on record as “about three times more potent”. Also, the EC50 in data set [3] (Homo sapiens, HeLa, 16 h) is more than 500 µM.

On to `COC(=O)[C@@H](N)[C@@H]1CC(Cl)=NO1` [Acivicin-COOMe], for which the values for the EC50 in data set [2] and in data set [3] (setting [7]) were 22400 ± 1300 nM and 41.9 ± 3.1 µM, respectively.

On to `N[C@H](C(=O)O)[C@@H]1CC(Cl)=NO1` [Acivicin, reference compound], for which the “S.I. selectivity index” value in data set [2] worked out at 36. For the same molecule, in data set [3] (Homo sapiens, HeLa, 16 h), the EC50 was 16.3 µM.
